Results gathered from unrelated publications.
Compare with care: the assays were run in different laboratories.
Target: Serine/threonine-protein kinase ULK3 (ULK3, Homo sapiens, UniProt Q6PHR2)
One construct used (Q6PHR2 1-472): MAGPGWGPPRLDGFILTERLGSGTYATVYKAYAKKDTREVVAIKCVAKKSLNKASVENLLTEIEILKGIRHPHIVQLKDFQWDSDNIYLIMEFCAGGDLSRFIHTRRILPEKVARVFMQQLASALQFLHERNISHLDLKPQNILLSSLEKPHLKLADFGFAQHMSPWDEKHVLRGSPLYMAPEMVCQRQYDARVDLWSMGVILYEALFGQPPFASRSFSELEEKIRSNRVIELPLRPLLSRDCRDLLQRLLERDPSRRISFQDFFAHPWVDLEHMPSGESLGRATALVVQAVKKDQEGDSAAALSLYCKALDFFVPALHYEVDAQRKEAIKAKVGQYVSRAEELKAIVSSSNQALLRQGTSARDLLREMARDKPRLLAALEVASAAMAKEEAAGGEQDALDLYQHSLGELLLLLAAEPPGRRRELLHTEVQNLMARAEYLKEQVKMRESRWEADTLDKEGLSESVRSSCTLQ

Structure (SMILES) | assay | setting | quantity | value
C[C@@]1(Cc2ccc(C#N)cc2)C(=O)N(c2cc(Cl)cc(Cl)c2)c2ncc(C(=O)NC3(c4nc(C5CCC5)no4)CC3)n21 | cell-free assay, competition with immobilised ligand | 1 µM | remaining binding | 100%
COc1cccc2c(NCc3ccccc3)nc(-n3c(N)nc4ccccc43)nc12 | target engagement in cells, inhibitor, chemoproteomics | 20 mM | inhibition | -11.6%
O=C(Nc1cnn(-c2csc(C(=O)NC3COC3)c2)c1)Nc1c(F)cccc1Cl | enzyme activity, inhibitor | 5 µM | remaining activity | 76.6%
Cc1ccc(C(=O)NCc2ccsc2)cc1C#Cc1cn(C(C)C)c2ncnc(N)c12 | enzyme activity, inhibitor | 1 µM | activity vs control | 84%
CCN(CC)CCNC(=O)c1c(C)[nH]c(/C=C2\C(=O)Nc3ccc(F)cc32)c1C | cell-free assay | 0.5 µM | remaining signal | 57.4%
Cc1cc(NC(=O)c2cccc(S(F)(F)(F)(F)F)c2)cc(-n2ccn3nc(-c4cccnc4)cc23)c1 | cell-free assay, competition with immobilised ligand | 1 µM | remaining binding | 75.2%
COc1cc(Cl)c(C(=O)N[C@@H](CN[C@H]2CC[C@@H](N)CC2)Cc2ccc(C#N)cc2)cc1-c1ccc(CN[C@H](C)c2ccc(C)cc2)o1 | enzyme activity, inhibitor | 1 µM | remaining activity | 98%
O=C1Nc2ccc(Cl)cc2C1=Cc1cc(Cl)c(O)c(Cl)c1 | cell-free assay | 0.5 µM | remaining signal | 92.2%
Nc1ncnc2occ(-c3ccc(NC(=O)Nc4cc(C(F)(F)F)ccc4F)cc3)c12 | cell-free assay, inhibitor | 20 µM | remaining signal | 0.6%
Nc1cnc(N2CCc3cc(S(=O)(=O)Nc4c(F)cc(Cl)cc4F)cc(N4CCCC4=O)c32)nc1 | cell-free assay, competition with immobilised ligand | 1 µM | remaining binding | 100%
Clc1ccc(Nc2nnc(Cc3ccncc3)c3ccccc23)cc1 | cell-free assay | 0.5 µM | remaining signal | 101%
c1ccc(N2CCN(Cc3nc4ccccc4[nH]3)CC2)nc1 | binding, competition with immobilised ligand | 1 µM | remaining binding | 100%
CS(=O)(=O)CCNCc1ccc(-c2ccc3ncnc(Nc4ccc(OCc5cccc(F)c5)c(Cl)c4)c3c2)o1 | cell-free assay | 0.5 µM | remaining signal | 106%
Cc1cnc(NC2CCOCC2)nc1-n1cnc(C(=O)NC(CN)c2cc(F)cc(Cl)c2)c1 (centres unmarked) | enzyme activity, inhibitor, radiometric | 1 µM | remaining activity | 91%
